From ChEMBL document CHEMBL5058577, “EUbOPEN Chemogenomics Library 2 (Multiplex)” (2022)

System: U2OS
Experiment: Multiplex assay against U2OS
Type: toxicity, cell-based
Conditions: human
Method in brief: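 Imaging took place on a CQ1 microscope at 37°C and 5% CO2 once compound had been added to live cells stained at seeding with Hoechst33342, BioTracker Green Microtubule Cytoskeleton Dye, MitoTracker Red and Annexin V Alexa Fluor 680. CellPathfinder machine-learning gating classed cells as Hoechst high-intensity objects or normal cells, classed normal cells as having healthy, pyknosed or fragmented nuclei, and classed pyknosed cells as mitotic or apoptotic. Tubulin, mitochondrial-mass and membrane-permeability phenotypes are per cents of the healthy-nucleus cells.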

[1] = 12 h, 1 µM, compound concentration 1 uM, replicate 1
[2] = 12 h, 1 µM, compound concentration 1 uM, replicate 2
[3] = 12 h, 10 µM, compound concentration 10 uM, replicate 1
[4] = 12 h, 10 µM, compound concentration 10 uM, replicate 2
[5] = 24 h, 1 µM, compound concentration 1 uM, replicate 1
[6] = 24 h, 1 µM, compound concentration 1 uM, replicate 2
[7] = 24 h, 10 µM, compound concentration 10 uM, replicate 1
[8] = 24 h, 10 µM, compound concentration 10 uM, replicate 2
[9] = 48 h, 1 µM, compound concentration 1 uM, replicate 1
[10] = 48 h, 1 µM, compound concentration 1 uM, replicate 2
[11] = 48 h, 10 µM, compound concentration 10 uM, replicate 1
[12] = 48 h, 10 µM, compound concentration 10 uM, replicate 2

Q: For `Nc1nc(CC(=O)Nc2ccc(CCNC[C@H](O)c3ccccc3)cc2)cs1` [MIRABEGRON], which “Population Apoptotic (%)” value [1] is on record?
A: Its value is 86%.

Q: What about the “Population Fragmented Nuclei (%)” value [1] of the same compound?
A: The value was 24%.

Q: What about the “Population Healthy Nuclei (%)” value [1] of the same compound?
A: Its value is 62%.

Q: What about the “Population Hoechst High Intensity Objects (%)” value [1] of the same compound?
A: The value was 1%.

Q: What about the “Population Membrane Permeable-Phenotype (%)” value [1] of the same compound?
A: The value was 6%.

Q: What about the “Population Mitochondria Different-Phenotype (%)” value [1] of the same compound?
A: Its value is 3%.

Q: And the “Population Mitotic Cells (%)” value [1]?
A: Its value is 13%.

Q: And the “Population Normal (%)” value [1]?
A: Its value is 98%.

Q: And the “Population Pyknosed Nuclei (%)” value [1]?
A: The value was 12%.

Q: What about the “Population Tubulin-Different-Phenotype (%)” value [1] of the same compound?
A: Its value is 4%.

Q: And the “Total Cell Count” value [1]?
A: The value was 240.

Q: What about the “Population Apoptotic (%)” value [2] of the same compound?
A: The value was 100%.

Q: What about the “Population Fragmented Nuclei (%)” value [2] of the same compound?
A: The value was 13%.

Q: What about the “Population Healthy Nuclei (%)” value [2] of the same compound?
A: The value was 74%.

Q: And the “Population Hoechst High Intensity Objects (%)” value [2]?
A: The value was 0%.

Q: And the “Population Membrane Permeable-Phenotype (%)” value [2]?
A: The value was 5%.

Q: What about the “Population Mitochondria Different-Phenotype (%)” value [2] of the same compound?
A: The value was 2%.

Q: What about the “Population Mitotic Cells (%)” value [2] of the same compound?
A: Its value is 0%.

Q: What about the “Population Normal (%)” value [2] of the same compound?
A: The value was 99%.

Q: What about the “Population Tubulin-Different-Phenotype (%)” value [2] of the same compound?
A: The value was 5%.

Q: And the “Total Cell Count” value [2]?
A: Its value is 107.

Q: What about the “Population Apoptotic (%)” value [3] of the same compound?
A: The value was 86%.

Q: And the “Population Fragmented Nuclei (%)” value [3]?
A: Its value is 18%.

Q: What about the “Population Healthy Nuclei (%)” value [3] of the same compound?
A: The value was 70%.

Q: What about the “Population Hoechst High Intensity Objects (%)” value [3] of the same compound?
A: The value was 1%.

Q: And the “Population Membrane Permeable-Phenotype (%)” value [3]?
A: The value was 6%.

Q: And the “Population Mitochondria Different-Phenotype (%)” value [3]?
A: The value was 2%.

Q: And the “Population Mitotic Cells (%)” value [3]?
A: Its value is 13%.

Q: What about the “Population Normal (%)” value [3] of the same compound?
A: The value was 98%.

Q: What about the “Population Pyknosed Nuclei (%)” value [3] of the same compound?
A: The value was 11%.

Q: And the “Population Tubulin-Different-Phenotype (%)” value [3]?
A: The value was 4%.

Q: What about the “Total Cell Count” value [3] of the same compound?
A: The value was 319.

Q: What about the “Population Apoptotic (%)” value [4] of the same compound?
A: The value was 66%.

Q: What about the “Population Fragmented Nuclei (%)” value [4] of the same compound?
A: Its value is 21%.

Q: What about the “Population Healthy Nuclei (%)” value [4] of the same compound?
A: The value was 71%.

Q: What about the “Population Hoechst High Intensity Objects (%)” value [4] of the same compound?
A: Its value is 0%.

Q: And the “Population Membrane Permeable-Phenotype (%)” value [4]?
A: The value was 7%.

Q: And the “Population Mitochondria Different-Phenotype (%)” value [4]?
A: Its value is 3%.

Q: And the “Population Mitotic Cells (%)” value [4]?
A: Its value is 33%.

Q: What about the “Population Normal (%)” value [4] of the same compound?
A: The value was 99%.

Q: What about the “Population Pyknosed Nuclei (%)” value [4] of the same compound?
A: The value was 6%.

Q: And the “Population Tubulin-Different-Phenotype (%)” value [4]?
A: Its value is 1%.

Q: What about the “Total Cell Count” value [4] of the same compound?
A: Its value is 136.

Q: And the “Population Apoptotic (%)” value [5]?
A: Its value is 82%.

Q: And the “Population Fragmented Nuclei (%)” value [5]?
A: The value was 21%.

Q: What about the “Population Healthy Nuclei (%)” value [5] of the same compound?
A: Its value is 70%.

Q: What about the “Population Hoechst High Intensity Objects (%)” value [5] of the same compound?
A: The value was 2%.

Q: What about the “Population Membrane Permeable-Phenotype (%)” value [5] of the same compound?
A: The value was 4%.

Q: What about the “Population Mitochondria Different-Phenotype (%)” value [5] of the same compound?
A: Its value is 2%.

Q: And the “Population Mitotic Cells (%)” value [5]?
A: Its value is 17%.

Q: And the “Population Normal (%)” value [5]?
A: The value was 97%.

Q: What about the “Population Pyknosed Nuclei (%)” value [5] of the same compound?
A: Its value is 8%.

Q: What about the “Population Tubulin-Different-Phenotype (%)” value [5] of the same compound?
A: The value was 3%.

Q: What about the “Total Cell Count” value [5] of the same compound?
A: The value was 289.

Q: What about the “Population Apoptotic (%)” value [6] of the same compound?
A: Its value is 58%.

Q: What about the “Population Fragmented Nuclei (%)” value [6] of the same compound?
A: Its value is 11%.

Q: And the “Population Healthy Nuclei (%)” value [6]?
A: The value was 79%.

Q: And the “Population Hoechst High Intensity Objects (%)” value [6]?
A: The value was 0%.

Q: And the “Population Membrane Permeable-Phenotype (%)” value [6]?
A: The value was 9%.

Q: And the “Population Mitochondria Different-Phenotype (%)” value [6]?
A: Its value is 3%.

Q: And the “Population Mitotic Cells (%)” value [6]?
A: The value was 41%.

Q: And the “Population Normal (%)” value [6]?
A: Its value is 99%.

Q: And the “Population Pyknosed Nuclei (%)” value [6]?
A: The value was 9%.

Q: And the “Population Tubulin-Different-Phenotype (%)” value [6]?
A: The value was 7%.

Q: What about the “Total Cell Count” value [6] of the same compound?
A: Its value is 125.

Q: What about the “Population Apoptotic (%)” value [7] of the same compound?
A: The value was 86%.

Q: What about the “Population Fragmented Nuclei (%)” value [7] of the same compound?
A: The value was 17%.

Q: And the “Population Healthy Nuclei (%)” value [7]?
A: The value was 75%.

Q: What about the “Population Hoechst High Intensity Objects (%)” value [7] of the same compound?
A: Its value is 1%.

Q: What about the “Population Membrane Permeable-Phenotype (%)” value [7] of the same compound?
A: The value was 5%.

Q: What about the “Population Mitochondria Different-Phenotype (%)” value [7] of the same compound?
A: The value was 3%.

Q: What about the “Population Mitotic Cells (%)” value [7] of the same compound?
A: The value was 13%.

Q: And the “Population Normal (%)” value [7]?
A: Its value is 98%.

Q: And the “Population Pyknosed Nuclei (%)” value [7]?
A: Its value is 7%.

Q: What about the “Population Tubulin-Different-Phenotype (%)” value [7] of the same compound?
A: The value was 3%.

Q: What about the “Total Cell Count” value [7] of the same compound?
A: The value was 405.

Q: What about the “Population Apoptotic (%)” value [8] of the same compound?
A: Its value is 76%.

Q: And the “Population Fragmented Nuclei (%)” value [8]?
A: The value was 20%.

Q: And the “Population Healthy Nuclei (%)” value [8]?
A: Its value is 71%.

Q: And the “Population Membrane Permeable-Phenotype (%)” value [8]?
A: Its value is 9%.

Q: What about the “Population Mitochondria Different-Phenotype (%)” value [8] of the same compound?
A: Its value is 5%.

Q: And the “Population Mitotic Cells (%)” value [8]?
A: The value was 23%.

Q: What about the “Population Tubulin-Different-Phenotype (%)” value [8] of the same compound?
A: The value was 4%.

Q: What about the “Total Cell Count” value [8] of the same compound?
A: Its value is 167.

Q: And the “Population Apoptotic (%)” value [9]?
A: Its value is 84%.

Q: What about the “Population Fragmented Nuclei (%)” value [9] of the same compound?
A: The value was 17%.

Q: What about the “Population Healthy Nuclei (%)” value [9] of the same compound?
A: The value was 72%.

Q: And the “Population Hoechst High Intensity Objects (%)” value [9]?
A: The value was 2%.

Q: And the “Population Membrane Permeable-Phenotype (%)” value [9]?
A: The value was 4%.

Q: What about the “Population Mitochondria Different-Phenotype (%)” value [9] of the same compound?
A: Its value is 3%.

Q: What about the “Population Mitotic Cells (%)” value [9] of the same compound?
A: The value was 15%.

Q: And the “Population Normal (%)” value [9]?
A: The value was 97%.

Q: And the “Population Pyknosed Nuclei (%)” value [9]?
A: Its value is 9%.

Q: And the “Population Tubulin-Different-Phenotype (%)” value [9]?
A: Its value is 3%.

Q: What about the “Total Cell Count” value [9] of the same compound?
A: Its value is 394.

Q: And the “Population Apoptotic (%)” value [10]?
A: Its value is 78%.

Q: And the “Population Fragmented Nuclei (%)” value [10]?
A: Its value is 12%.

Q: What about the “Population Healthy Nuclei (%)” value [10] of the same compound?
A: The value was 74%.

Q: What about the “Population Membrane Permeable-Phenotype (%)” value [10] of the same compound?
A: Its value is 8%.

Q: And the “Population Mitotic Cells (%)” value [10]?
A: Its value is 21%.

Q: And the “Population Pyknosed Nuclei (%)” value [10]?
A: Its value is 13%.

Q: What about the “Population Tubulin-Different-Phenotype (%)” value [10] of the same compound?
A: The value was 7%.

Q: What about the “Total Cell Count” value [10] of the same compound?
A: Its value is 179.

Q: What about the “Population Apoptotic (%)” value [11] of the same compound?
A: The value was 87%.

Q: And the “Population Fragmented Nuclei (%)” value [11]?
A: Its value is 14%.

Q: What about the “Population Healthy Nuclei (%)” value [11] of the same compound?
A: Its value is 74%.

Q: What about the “Population Hoechst High Intensity Objects (%)” value [11] of the same compound?
A: Its value is 2%.

Q: What about the “Population Membrane Permeable-Phenotype (%)” value [11] of the same compound?
A: Its value is 5%.

Q: What about the “Population Mitochondria Different-Phenotype (%)” value [11] of the same compound?
A: Its value is 2%.

Q: What about the “Population Mitotic Cells (%)” value [11] of the same compound?
A: The value was 12%.

Q: And the “Population Normal (%)” value [11]?
A: Its value is 97%.

Q: What about the “Population Pyknosed Nuclei (%)” value [11] of the same compound?
A: The value was 10%.

Q: What about the “Population Tubulin-Different-Phenotype (%)” value [11] of the same compound?
A: Its value is 2%.

Q: And the “Total Cell Count” value [11]?
A: The value was 534.

Q: And the “Population Apoptotic (%)” value [12]?
A: Its value is 70%.

Q: What about the “Population Healthy Nuclei (%)” value [12] of the same compound?
A: Its value is 78%.

Q: What about the “Population Membrane Permeable-Phenotype (%)” value [12] of the same compound?
A: Its value is 3%.

Q: And the “Population Mitochondria Different-Phenotype (%)” value [12]?
A: The value was 3%.

Q: What about the “Population Mitotic Cells (%)” value [12] of the same compound?
A: Its value is 29%.

Q: What about the “Population Pyknosed Nuclei (%)” value [12] of the same compound?
A: The value was 7%.

Q: And the “Population Tubulin-Different-Phenotype (%)” value [12]?
A: The value was 1%.

Q: What about the “Total Cell Count” value [12] of the same compound?
A: The value was 232.
